Experimental data taken from the M2OR odorant receptor database.

How the values were obtained:
Settings in all cases: stereoisomer not certain
Or5p80 (Mus musculus) = biological target: T1, Or5p80 (Mus musculus) (UniProt Q8VG42)
T1 sequence (whole entry): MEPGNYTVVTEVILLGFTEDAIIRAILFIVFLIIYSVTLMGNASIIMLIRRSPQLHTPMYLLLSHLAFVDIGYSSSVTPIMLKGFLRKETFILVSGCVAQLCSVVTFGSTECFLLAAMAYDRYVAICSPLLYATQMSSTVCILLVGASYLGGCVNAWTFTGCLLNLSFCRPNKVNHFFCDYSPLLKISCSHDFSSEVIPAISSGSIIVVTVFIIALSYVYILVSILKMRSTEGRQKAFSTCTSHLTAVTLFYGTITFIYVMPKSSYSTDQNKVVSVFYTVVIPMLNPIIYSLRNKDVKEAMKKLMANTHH
Summary of the method: (§1)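 Each receptor–molecule pair is labelled responsive or non-responsive (inactive) according to whether the original authors judged the measured signal statistically different from baseline. The data were taken from the main text and supplementary material of published papers and checked for typos and inconsistencies. Assay methods differed by source, with transient luciferase assays in mammalian cell lines being common.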

Or7a40 (Mus musculus) = biological target: T2, Or7a40 (Mus musculus) (UniProt Q9JHB2)
T2 sequence (whole entry): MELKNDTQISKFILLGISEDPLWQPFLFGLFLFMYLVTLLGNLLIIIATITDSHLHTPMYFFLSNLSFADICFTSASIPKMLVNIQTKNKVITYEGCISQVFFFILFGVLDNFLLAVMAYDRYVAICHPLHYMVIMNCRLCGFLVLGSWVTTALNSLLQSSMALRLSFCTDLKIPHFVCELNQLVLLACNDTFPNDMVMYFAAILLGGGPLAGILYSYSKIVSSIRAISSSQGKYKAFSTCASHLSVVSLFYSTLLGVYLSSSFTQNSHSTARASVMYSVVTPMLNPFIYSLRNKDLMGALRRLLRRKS
Summary of the method: as §1

Or5p57 (Mus musculus) = biological target: T3, Or5p57 (Mus musculus) (UniProt Q8VEZ0)
T3 sequence (whole entry): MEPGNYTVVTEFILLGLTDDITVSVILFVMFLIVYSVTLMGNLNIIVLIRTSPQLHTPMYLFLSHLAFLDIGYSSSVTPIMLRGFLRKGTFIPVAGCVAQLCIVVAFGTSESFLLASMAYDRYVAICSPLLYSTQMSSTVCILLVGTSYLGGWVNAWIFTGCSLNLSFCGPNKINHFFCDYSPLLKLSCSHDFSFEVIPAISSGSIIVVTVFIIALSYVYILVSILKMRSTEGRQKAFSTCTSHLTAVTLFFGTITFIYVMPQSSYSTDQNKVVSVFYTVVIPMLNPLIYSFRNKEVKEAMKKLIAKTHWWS
Summary of the method: as §1

Or8b3 (Mus musculus) = Or8b3 (Mus musculus) (UniProt Q60886)
Summary of the method: as §1

Q8N628 T20A L289V = test system: Q8N628 T20A L289V
Summary of the method: as §1

Q8NGC2 A119T = test system: Q8NGC2 A119T
Summary of the method: as §1

Q8NGH7 D88N = test system: Q8NGH7 D88N
Summary of the method: as §1

Q8VF87 A279V = test system: Q8VF87 A279V
Summary of the method: as §1

Q8VF87 E162D = test system: Q8VF87 E162D
Summary of the method: as §1

Q8VF87 I202L = test system: Q8VF87 I202L
Summary of the method: as §1
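Note: active if original authors judged signal statistically different from baseline.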

Chain of Or8b3 (Mus musculus) (Q60886 whole entry): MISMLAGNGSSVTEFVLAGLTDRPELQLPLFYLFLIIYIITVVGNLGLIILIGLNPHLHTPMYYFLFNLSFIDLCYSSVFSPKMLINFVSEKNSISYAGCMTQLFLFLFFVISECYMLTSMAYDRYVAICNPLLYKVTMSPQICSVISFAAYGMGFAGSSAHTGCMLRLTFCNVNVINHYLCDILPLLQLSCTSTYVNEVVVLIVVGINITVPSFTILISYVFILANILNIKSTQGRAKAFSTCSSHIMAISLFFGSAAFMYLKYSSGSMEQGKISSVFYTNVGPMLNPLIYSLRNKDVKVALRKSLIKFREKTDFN

Compound: C=CCOC(=O)CCCCCC
- odorant receptor agonist call (Or5p80 (Mus musculus)): inactive
- odorant receptor agonist call (Or7a40 (Mus musculus)): inactive

Compound: CCCC(=O)C(C)=O
- odorant receptor agonist call (Or5p80 (Mus musculus)): inactive
- odorant receptor agonist call (Or7a40 (Mus musculus)): inactive

Compound: CCC(C(=O)O)c1ccccc1 (configuration not stated)
- odorant receptor agonist call (Or5p80 (Mus musculus)): inactive
- odorant receptor agonist call (Or7a40 (Mus musculus)): inactive

Compound: O=C([O-])CCCCCCC(=O)[O-].[H+].[H+]
- odorant receptor agonist call (Or5p57 (Mus musculus)): inactive

Compound: CCCCCCC(=O)[O-].[H+]
- odorant receptor agonist call (Or5p57 (Mus musculus)): inactive
- odorant receptor agonist call (Or5p80 (Mus musculus)): inactive
- odorant receptor agonist call (Or7a40 (Mus musculus)): inactive

Compound: O=C([O-])CCCCC(=O)[O-].[H+].[H+]
- odorant receptor agonist call (Or5p57 (Mus musculus)): inactive

Compound: c1ccccc1
- odorant receptor agonist call (Or5p80 (Mus musculus)): inactive
- odorant receptor agonist call (Or7a40 (Mus musculus)): inactive

Compound: CCCCCCCCCO
- odorant receptor agonist call (Or5p57 (Mus musculus)): inactive
- odorant receptor agonist call (Or5p80 (Mus musculus)): inactive
- odorant receptor agonist call (Or7a40 (Mus musculus)): inactive

Compound: CCCCCCCCC(=O)O
- odorant receptor agonist call (Or5p57 (Mus musculus)): inactive
- odorant receptor agonist call (Or5p80 (Mus musculus)): inactive
- odorant receptor agonist call (Or7a40 (Mus musculus)): inactive

Compound: CC(=O)Oc1ccccc1
- odorant receptor agonist call (Or5p80 (Mus musculus)): inactive
- odorant receptor agonist call (Or7a40 (Mus musculus)): inactive

Compound: CC12CCC(CC1=O)C2(C)C (configuration not stated)
- odorant receptor agonist call (Or5p80 (Mus musculus)): inactive
- odorant receptor agonist call (Or7a40 (Mus musculus)): inactive

Compound: O=C(O)CCCBr
- odorant receptor agonist call (Or5p57 (Mus musculus)): inactive

Compound: O=C([O-])CCCCCCCC(=O)[O-].[H+].[H+]
- odorant receptor agonist call (Or5p57 (Mus musculus)): inactive

Compound: CCCCCCCC(=O)[O-].[H+]
- odorant receptor agonist call (Or5p57 (Mus musculus)): inactive
- odorant receptor agonist call (Or5p80 (Mus musculus)): inactive
- odorant receptor agonist call (Or7a40 (Mus musculus)): inactive

Compound: O=C(O)CCCCBr
- odorant receptor agonist call (Or5p57 (Mus musculus)): inactive

Compound: CCCCCC1=C(C)CCC1=O
- odorant receptor agonist call (Or5p80 (Mus musculus)): inactive
- odorant receptor agonist call (Or7a40 (Mus musculus)): active

Compound: O=C(c1ccccc1)c1ccccc1
- odorant receptor agonist call (Or5p80 (Mus musculus)): inactive
- odorant receptor agonist call (Or7a40 (Mus musculus)): inactive

Compound: CCCCCCO
- odorant receptor agonist call (Or5p57 (Mus musculus)): active
- odorant receptor agonist call (Or5p80 (Mus musculus)): inactive
- odorant receptor agonist call (Or7a40 (Mus musculus)): inactive

Compound: CCCCC(=O)O
- odorant receptor agonist call (Or5p57 (Mus musculus)): inactive
- odorant receptor agonist call (Or5p80 (Mus musculus)): inactive
- odorant receptor agonist call (Or7a40 (Mus musculus)): inactive

Compound: O=C(O)CCCCCC(=O)O
- odorant receptor agonist call (Or5p57 (Mus musculus)): inactive

Compound: O=C(O)CCCCCBr
- odorant receptor agonist call (Or5p57 (Mus musculus)): inactive

Compound: CCCCCCCO
- odorant receptor agonist call (Or5p57 (Mus musculus)): active
- odorant receptor agonist call (Or5p80 (Mus musculus)): inactive
- odorant receptor agonist call (Or7a40 (Mus musculus)): inactive

Compound: CCCCOC(=O)C(C)OC(=O)CCC (configuration not stated)
- odorant receptor agonist call (Or5p80 (Mus musculus)): inactive
- odorant receptor agonist call (Or7a40 (Mus musculus)): inactive

Compound: CCCCCO
- odorant receptor agonist call (Or5p57 (Mus musculus)): inactive
- odorant receptor agonist call (Or5p80 (Mus musculus)): inactive
- odorant receptor agonist call (Or7a40 (Mus musculus)): inactive

Compound: CCCCCCCCS
- odorant receptor agonist call (Or5p80 (Mus musculus)): inactive
- odorant receptor agonist call (Or7a40 (Mus musculus)): inactive

Compound: CCCCCCCCO
- odorant receptor agonist call (Or5p57 (Mus musculus)): inactive
- odorant receptor agonist call (Or5p80 (Mus musculus)): inactive
- odorant receptor agonist call (Or7a40 (Mus musculus)): inactive

Compound: CCC(=O)C(=O)CC
- odorant receptor agonist call (Or5p80 (Mus musculus)): inactive
- odorant receptor agonist call (Or7a40 (Mus musculus)): inactive

Compound: O=c1ccc2ccccc2o1
- odorant receptor agonist call (Or5p80 (Mus musculus)): active
- odorant receptor agonist call (Or7a40 (Mus musculus)): inactive
- odorant receptor agonist call (Or8b3 (Mus musculus)): active

Compound: CCCCCCC=CCCC=O
- odorant receptor agonist call (Q8N628 T20A L289V): inactive
- odorant receptor agonist call (Q8NGC2 A119T): inactive
- odorant receptor agonist call (Q8NGH7 D88N): inactive

Compound: CCCCC(=O)CC
- odorant receptor agonist call (Or5p80 (Mus musculus)): inactive
- odorant receptor agonist call (Or7a40 (Mus musculus)): inactive

Compound: CC(=O)OCc1ccccc1
- odorant receptor agonist call (Or5p80 (Mus musculus)): inactive
- odorant receptor agonist call (Or7a40 (Mus musculus)): inactive

Compound: CCCCCC(=O)CC
- odorant receptor agonist call (Or5p80 (Mus musculus)): inactive
- odorant receptor agonist call (Or7a40 (Mus musculus)): inactive

Compound: CCCCCOC(=O)CCCCC
- odorant receptor agonist call (Or5p80 (Mus musculus)): inactive
- odorant receptor agonist call (Or7a40 (Mus musculus)): inactive

Compound: O=C1Cc2ccccc2O1
- odorant receptor agonist call (Or5p80 (Mus musculus)): inactive
- odorant receptor agonist call (Or7a40 (Mus musculus)): inactive

Compound: CCCCCCCCCS
- odorant receptor agonist call (Or5p80 (Mus musculus)): inactive
- odorant receptor agonist call (Or7a40 (Mus musculus)): inactive

Compound: CC(C)=CCCC(C)=CCO
- odorant receptor agonist call (Or5p80 (Mus musculus)): inactive
- odorant receptor agonist call (Or7a40 (Mus musculus)): inactive

Compound: CCOC(=O)C(C)C
- odorant receptor agonist call (Or5p80 (Mus musculus)): inactive
- odorant receptor agonist call (Or7a40 (Mus musculus)): inactive

Compound: CCCCCC=O
- odorant receptor agonist call (Or5p80 (Mus musculus)): inactive
- odorant receptor agonist call (Or7a40 (Mus musculus)): inactive

Compound: CCCCOC=O
- odorant receptor agonist call (Or5p80 (Mus musculus)): inactive
- odorant receptor agonist call (Or7a40 (Mus musculus)): inactive

Compound: COc1cc(C(=O)O)ccc1O
- odorant receptor agonist call (Or5p80 (Mus musculus)): inactive
- odorant receptor agonist call (Or7a40 (Mus musculus)): inactive

Compound: CCCCCCC(C)=O
- odorant receptor agonist call (Or5p80 (Mus musculus)): inactive
- odorant receptor agonist call (Or7a40 (Mus musculus)): inactive

Compound: CCCCCCCC(C)=O
- odorant receptor agonist call (Or5p80 (Mus musculus)): inactive
- odorant receptor agonist call (Or7a40 (Mus musculus)): inactive

Compound: CC(=O)OCC=C(C)C
- odorant receptor agonist call (Or5p80 (Mus musculus)): inactive
- odorant receptor agonist call (Or7a40 (Mus musculus)): inactive

Compound: CCC(=O)O
- odorant receptor agonist call (Or5p80 (Mus musculus)): inactive
- odorant receptor agonist call (Or7a40 (Mus musculus)): inactive

Compound: CCCCC(C)=O
- odorant receptor agonist call (Or5p80 (Mus musculus)): inactive
- odorant receptor agonist call (Or7a40 (Mus musculus)): inactive

Compound: CCCCCCCCCC(=O)[O-].[H+]
- odorant receptor agonist call (Or5p80 (Mus musculus)): inactive
- odorant receptor agonist call (Or7a40 (Mus musculus)): inactive

Compound: CCCCCCOC(C)=O
- odorant receptor agonist call (Or5p80 (Mus musculus)): inactive
- odorant receptor agonist call (Or7a40 (Mus musculus)): inactive

Compound: CCCCCCCCCCO
- odorant receptor agonist call (Or5p80 (Mus musculus)): inactive
- odorant receptor agonist call (Or7a40 (Mus musculus)): inactive

Compound: C=C(C)C1CCC(C)C(=O)C1 (configuration not stated)
- odorant receptor agonist call (Or5p80 (Mus musculus)): inactive
- odorant receptor agonist call (Or7a40 (Mus musculus)): inactive

Compound: O=C1CCOc2ccccc21
- odorant receptor agonist call (Or5p80 (Mus musculus)): inactive
- odorant receptor agonist call (Or7a40 (Mus musculus)): inactive
- odorant receptor agonist call (Or8b3 (Mus musculus)): inactive

Compound: CC(C)=CCCC(C)CCO (configuration not stated)
- odorant receptor agonist call (Or5p80 (Mus musculus)): inactive
- odorant receptor agonist call (Or7a40 (Mus musculus)): inactive

Compound: CCC(S)C(C)CO (configuration not stated)
- odorant receptor agonist call (Q8VF87 A279V): inactive
- odorant receptor agonist call (Q8VF87 E162D): inactive
- odorant receptor agonist call (Q8VF87 I202L): inactive

Compound: CCCC(C)=O
- odorant receptor agonist call (Or5p80 (Mus musculus)): inactive
- odorant receptor agonist call (Or7a40 (Mus musculus)): inactive
